Data on 27 compounds can be found in ChEMBL document CHEMBL1681716, “Novel dihydrothieno[2,3-e]indazole derivatives as IκB kinase inhibitors” (Bioorg Med Chem Lett, 2011).

Experiment [1] concerns the target T1, Inhibitor of nuclear factor kappa-B kinase subunit beta (Homo sapiens, UniProt O14920).
T1 sequence (O14920 whole entry): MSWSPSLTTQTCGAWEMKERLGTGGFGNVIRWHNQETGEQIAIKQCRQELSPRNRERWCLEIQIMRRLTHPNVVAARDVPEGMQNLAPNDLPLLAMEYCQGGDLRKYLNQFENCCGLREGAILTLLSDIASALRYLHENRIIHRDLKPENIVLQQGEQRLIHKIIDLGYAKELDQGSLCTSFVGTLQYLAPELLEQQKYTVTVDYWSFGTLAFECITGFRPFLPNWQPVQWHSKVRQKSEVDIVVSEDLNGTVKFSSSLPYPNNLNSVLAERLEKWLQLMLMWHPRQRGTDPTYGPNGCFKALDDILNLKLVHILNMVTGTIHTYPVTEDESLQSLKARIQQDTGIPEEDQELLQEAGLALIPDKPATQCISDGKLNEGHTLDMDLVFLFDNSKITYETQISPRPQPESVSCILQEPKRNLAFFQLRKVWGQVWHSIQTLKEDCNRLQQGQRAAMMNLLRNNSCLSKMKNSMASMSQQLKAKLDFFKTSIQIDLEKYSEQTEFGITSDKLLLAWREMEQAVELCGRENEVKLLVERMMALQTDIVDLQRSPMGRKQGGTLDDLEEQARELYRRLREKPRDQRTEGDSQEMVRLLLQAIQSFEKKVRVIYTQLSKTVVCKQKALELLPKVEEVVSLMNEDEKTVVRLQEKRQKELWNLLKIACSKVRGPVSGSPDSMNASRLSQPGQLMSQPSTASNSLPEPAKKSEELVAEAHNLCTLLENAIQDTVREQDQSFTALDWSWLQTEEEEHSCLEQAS
The experiment in a line: Inhibition of human IKK-beta by substrate phosphorylation assay. In short, it runs like this:
(§1)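 Human IKK-α or IKK-β was tested on a biotinylated 21-residue IκBα peptide captured on avidin-coated plates and blocked with 3% BSA. Enzyme in 25 mM Tris pH 7.4, 2 mM DTT and 0.01% Tween 20 was preincubated with compound (1% DMSO) for 10 min at 25 °C. An ATP/MgCl₂ solution started the reaction, which ran 60 min at 25 °C. Phospho-IκBα was detected with a mouse monoclonal antibody, then HRP anti-mouse IgG and TMB.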

Experiment [2] has as its system THP-1. The experiment in a line: Antiinflammatory activity in human THP1 cells assessed as inhibition of LPS-induced TNF-alpha production after 6 hrs by ELISA. The conditions noted are these: THP-1, 6 h.
In experiment [3] the target is T2, Inhibitor of nuclear factor kappa-B kinase subunit alpha (Homo sapiens, UniProt O15111).
T2 sequence (O15111 whole entry): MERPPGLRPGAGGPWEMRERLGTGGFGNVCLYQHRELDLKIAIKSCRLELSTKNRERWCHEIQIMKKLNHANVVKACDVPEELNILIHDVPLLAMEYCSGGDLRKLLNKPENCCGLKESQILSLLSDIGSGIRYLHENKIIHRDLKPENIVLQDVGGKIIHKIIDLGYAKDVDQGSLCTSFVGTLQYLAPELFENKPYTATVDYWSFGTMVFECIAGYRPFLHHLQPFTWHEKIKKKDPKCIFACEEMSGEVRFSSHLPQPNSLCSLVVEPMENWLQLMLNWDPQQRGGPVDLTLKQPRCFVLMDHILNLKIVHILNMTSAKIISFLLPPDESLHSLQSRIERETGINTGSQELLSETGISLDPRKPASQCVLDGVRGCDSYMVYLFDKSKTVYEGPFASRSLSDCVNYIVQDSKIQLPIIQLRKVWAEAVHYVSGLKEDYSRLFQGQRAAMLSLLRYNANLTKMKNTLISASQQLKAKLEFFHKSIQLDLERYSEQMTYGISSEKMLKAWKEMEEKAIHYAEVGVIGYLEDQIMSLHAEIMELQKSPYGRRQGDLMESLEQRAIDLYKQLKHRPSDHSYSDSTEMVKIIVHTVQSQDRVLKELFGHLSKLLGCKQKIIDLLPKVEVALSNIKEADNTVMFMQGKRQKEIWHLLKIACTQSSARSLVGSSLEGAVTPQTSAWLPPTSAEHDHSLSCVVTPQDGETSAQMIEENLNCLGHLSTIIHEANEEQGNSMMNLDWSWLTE
The experiment can be described thus: Inhibition of human IKK-alpha by substrate phosphorylation assay. The procedure, abridged: as §1

Experiment [4] deals with Mus musculus. The experiment in a line: Antiinflammatory activity in po dosed DBA/2 mouse assessed as inhibition of LPS-stimulated plasma TNFalpha production pretreated 60 mins before LPS challenge measured after 90 mins by ELISA. The format is functional, organism-based. The procedure, abridged:
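Female DBA/2 mice were given compound by oral gavage at 3 and 10 mg/kg. After 60 min, LPS in 0.2 mL saline was injected i.p. Plasma TNF-α was measured by ELISA 90 min after the LPS challenge.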

Some results are limits rather than exact numbers.

On to `CN(CCn1cc2c(n1)CCc1c-2sc(NC(N)=O)c1C(N)=O)Cc1ccccc1`, for which the IC50 in experiment [1] is 4600 nM; in experiment [2], 5.1 µM.

Regarding `NC(=O)Nc1sc2c(c1C(N)=O)CCc1nn(Cc3cccnc3)cc1-2`, the IC50 in experiment [1] came to 4800 nM; in experiment [2], 24 µM.

Turning to `COc1ccc(CN2CCCC(n3cc4c(n3)CCc3c-4sc(NC(N)=O)c3C(N)=O)C2)c(F)c1` (stereo unspecified), the IC50 in experiment [3] was over 100 µM; in experiment [1], 1900 nM; in experiment [2] it was 3.8 µM.

Take `NC(=O)Nc1sc2c(c1C(N)=O)CCc1c-2cnn1Cc1ccc(F)cc1`: the IC50 was determined as 200 nM in experiment [1] and 12 µM in experiment [2].

Consider `CC(C)n1cc2c(n1)CCc1c-2sc(NC(N)=O)c1C(N)=O`, for which the values for the IC50 in experiment [1] and in experiment [2] were 2300 nM and 4.6 µM, respectively.

`NC(=O)Nc1sc2c(c1C(N)=O)CCc1nn(Cc3ccc(F)cc3)cc1-2`: the half-maximal inhibitory concentration (IC50) in experiment [1] came to 900 nM; in experiment [2], 2.5 µM.

As for `NC(=O)Nc1sc2c(c1C(N)=O)CCc1nn(C3CCCN(Cc4ccc(O)cc4F)C3)cc1-2` (stereo unspecified), the IC50 was determined as 900 nM in experiment [1] and 0.7 µM in experiment [2].

With `NC(=O)Nc1sc2c(c1C(N)=O)CCc1nn(Cc3ccccn3)cc1-2`, the IC50 was 4500 nM in experiment [1] and over 30 µM in experiment [2].

`COCCn1cc2c(n1)CCc1c-2sc(NC(N)=O)c1C(N)=O`: in experiment [1], the IC50 is 11000 nM.

Turning to `CN(C)CCn1cc2c(n1)CCc1c-2sc(NC(N)=O)c1C(N)=O`, in experiment [1], half-maximal inhibition (IC50) was put at 8800 nM.

Turning to `NC(=O)Nc1sc2c(c1C(N)=O)CCc1nn(C3CN(Cc4ccccc4)C3)cc1-2`, the results for the IC50 in experiment [1] and in experiment [2] were 7100 nM and 2.5 µM, respectively.

As for `NC(=O)Nc1sc2c(c1C(N)=O)CCc1nn(Cc3ccccc3)cc1-2`, the figures for the half-maximal inhibitory concentration (IC50) in experiment [1] and in experiment [2] were 4200 nM and 5.6 µM, respectively.

The compound `NC(=O)Nc1sc2c(c1C(N)=O)CCc1nn(C3CCCCN(Cc4ccccc4)C3)cc1-2` (racemic) came in with an IC50 in experiment [1] of over 10000 nM.

Consider `NC(=O)Nc1sc2c(c1C(N)=O)CCc1nn(Cc3ccncc3)cc1-2`, for which the IC50 came to 2300 nM in experiment [1] and 9 µM in experiment [2].

Consider `NC(=O)Nc1sc2c(c1C(N)=O)CCc1nn(C3CCCN(Cc4ccc(Cl)cc4F)C3)cc1-2` (stereo unspecified), for which the IC50 worked out at 41 µM in experiment [3], 500 nM in experiment [1] and 4.4 µM in experiment [2].

On to `NC(=O)Nc1sc2c(c1C(N)=O)CCc1nn(C3CCCN(Cc4ccc(N)cc4F)C3)cc1-2` (stereo unspecified), for which the results for the IC50 in experiment [3], in experiment [1] and in experiment [2] were 9 µM, 500 nM and 0.5 µM, respectively.

For `CCCn1ncc2c1CCc1c-2sc(NC(N)=O)c1C(N)=O`, the IC50 stood at 2200 nM in experiment [1] and 42 µM in experiment [2].

For `CCCCn1cc2c(n1)CCc1c-2sc(NC(N)=O)c1C(N)=O`, the IC50 was 2700 nM in experiment [1] and 4 µM in experiment [2].

As to `NC(=O)Nc1sc2c(c1C(N)=O)CCc1nn(C3CCCN(Cc4ccc(F)cc4F)C3)cc1-2` (stereo unspecified), the IC50 in experiment [3] is over 100 µM; in experiment [1], 1700 nM; in experiment [2] it was 0.8 µM. Further, the inhibition result in experiment [4] is “Dose-dependent effect”.

For `NC(=O)Nc1sc2c(c1C(N)=O)CCc1nn(C3CCN(Cc4ccccc4)CC3)cc1-2`, the values for the IC50 in experiment [1] and in experiment [2] were 4800 nM and 1.2 µM, respectively.

In the case of `CCCn1cc2c(n1)CCc1c-2sc(NC(N)=O)c1C(N)=O`, the results for the IC50 in experiment [1] and in experiment [2] were 2900 nM and 5.2 µM, respectively.

With `NC(=O)Nc1sc2c(c1C(N)=O)CCc1nn(C3CCCN(Cc4cc(F)c(F)cc4F)C3)cc1-2` (stereo unspecified), the IC50 was found to be 3100 nM in experiment [1] and 0.3 µM in experiment [2].

Compound `CC(=O)Nc1ccc(CN2CCCC(n3cc4c(n3)CCc3c-4sc(NC(N)=O)c3C(N)=O)C2)c(F)c1` (stereo unspecified) showed an IC50 in experiment [1] of over 10000 nM.

As to `NC(=O)Nc1sc2c(c1C(N)=O)CCc1nn(C3CCCN(Cc4ccccc4)C3)cc1-2` (racemic), the IC50 was over 100 µM in experiment [3], 2200 nM in experiment [1] and 0.5 µM in experiment [2].

`CCCCCCn1cc2c(n1)CCc1c-2sc(NC(N)=O)c1C(N)=O`: 8400 nM corresponded to half-maximal inhibition in experiment [1] (IC50).

Take `NC(=O)Nc1sc2c(c1C(N)=O)CCc1nn(C3CCN(Cc4ccccc4)C3)cc1-2` (racemic): the IC50 worked out at 3000 nM in experiment [1] and 1.7 µM in experiment [2].

For the compound `NC(=O)Nc1sc2c(c1C(N)=O)CCc1nn(C3CCCN(Cc4ccc(Cl)cc4)C3)cc1-2` (stereo unspecified), the IC50 in experiment [3] was over 100 µM; in experiment [1], 2500 nM; in experiment [2], 0.6 µM.
